How the values were obtained:
[1] = Inhibition of Hedgehog signaling pathway in mouse NIH/3T3 cells assessed as reduction in Sonic hedgehog-induced Gli luciferase activity after 48 hrs by Dual-luciferase reporter gene assay; assay type: cell-based; details: NIH3T3, 48 h
How it was run: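 NIH3T3 cells stably carrying a Gli-luciferase reporter were grown in DMEM/10% FBS with 1 μg/mL puromycin. They were seeded at 2×10⁴ cells/well and cultured overnight at 37 °C, 5% CO₂. Compounds were added as 8-point serial dilutions (0.05–300 nM) in 0.5% FBS with 0.7 μg/mL Sonic Hh agonist, n = 4 wells, for 48 h. Controls were 0.1% DMSO with or without Shh. Read-out was the Firefly/Renilla luciferase ratio.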

[2] = Apparent volume of distribution in Sprague-Dawley rat at 1 mg/kg, iv by LC/MS/MS analysis; assay type: ADME, organism-based; details: in vivo, read-out: Vz
How it was run: (§1)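 Male SD rats (3; 180–240 g) received a single 1 mg/kg iv dose at a dosing volume of 5 mL/kg. Blood was sampled at 2, 5, 15 and 30 min and at 1, 2, 4, 6, 8, 10 and 24 h, then centrifuged for 5 min at 4 °C. Plasma underwent protein precipitation and LC/MS/MS in SRM mode with an internal standard. Parameters were derived by noncompartmental analysis.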

[3] = Clearance in Sprague-Dawley rat at 1 mg/kg, iv by LC/MS/MS analysis; assay type: ADME, organism-based; details: in vivo; how it was run: as §1
[4] = AUC in Sprague-Dawley rat at 1 mg/kg, iv by LC/MS/MS analysis; assay type: ADME, organism-based; details: in vivo; how it was run: as §1
[5] = Cmax in Sprague-Dawley rat at 1 mg/kg, iv by LC/MS/MS analysis; assay type: ADME, organism-based; set-up: dose 1 mg/kg, route intravenous; details: in vivo; how it was run: as §1
[6] = Half life in Sprague-Dawley rat at 1 mg/kg, iv by LC/MS/MS analysis; assay type: ADME, organism-based; details: in vivo; how it was run: as §1

Compound | IC50 [1] [nM] | Vd [2] [L/kg] | clearance [3] [L/h/kg] | AUC [4] [µg·h/mL] | Cmax [5] [µg/mL] | half-life [6] [min]
Cc1ccc(OCCCN2CCOCC2)cc1NC(=O)c1ccc(Nc2ncc(C)c(-c3ccc(OC(F)(F)F)cc3)n2)cc1 | 2.14 | – | – | – | – | –
Cc1ccc(OCCN(C)C)cc1NC(=O)c1ccc(Nc2ncc(C)c(-c3ccc(OC(F)(F)F)cc3)n2)cc1 | 1.07 | – | – | – | – | –
CCN(CC)CCCNC(=O)c1ccc(C)c(NC(=O)c2ccc(Nc3ncc(C)c(-c4ccc(OC(F)(F)F)cc4)n3)cc2)c1 | 0.62 | – | – | – | – | –
CCc1cnc(Nc2ccc(C(=O)Nc3cc(CN4CCN(C)CC4)ccc3C)cc2)nc1-c1ccc(OC(F)(F)F)cc1 | 2.21 | – | – | – | – | –
Cc1ccc(OCCN2CCOCC2)cc1NC(=O)c1ccc(Nc2ncc(C)c(-c3ccc(OC(F)(F)F)cc3)n2)cc1 | 2.45 | – | – | – | – | –
Cc1ccc(CN2CCN(C)CC2)cc1NC(=O)c1ccc(Nc2ncc(C3CC3)c(-c3ccc(OC(F)(F)F)cc3)n2)cc1 | 1.54 | – | – | – | – | –

Next, values leading:

IC50 [1] [nM] | Vd [2] [L/kg] | clearance [3] [L/h/kg] | AUC [4] [µg·h/mL] | Cmax [5] [µg/mL] | half-life [6] [min] | Compound
21.1 | – | – | – | – | – | Cc1ccc(CN2CCCC2)cc1NC(=O)c1ccc(Nc2ncc(C)c(-n3ccnc3)n2)cc1
1.94 | – | – | – | – | – | Cc1ccc(CN2CCCCC2)cc1NC(=O)c1ccc(Nc2ncc(C)c(-c3ccccc3)n2)cc1
7.37 | – | – | – | – | – | Cc1ccc(CN2CCN(C)CC2)cc1NC(=O)c1ccc(Nc2ncc(C)c(-c3ccccn3)n2)cc1
4.28 | 2.75 | 1.29 | 0.787 | 0.863 | 86.4 | Cc1ccc(OCCN2CCOCC2)cc1NC(=O)c1ccc(Nc2ncc(C)c(-c3ccccc3)n2)cc1
29 | 0.7 | 2.02 | 0.521 | 2.52 | 15 | Cc1ccc(CN2CCOCC2)cc1NC(=O)c1ccc(Nc2nccc(-c3cccnc3)n2)cc1
1.89 | 0.888 | 0.736 | 1.37 | 1.54 | 50.4 | Cc1ccc(CN2CCOCC2)cc1NC(=O)c1ccc(Nc2ncc(C)c(-c3ccccn3)n2)cc1

Source: ChEMBL document CHEMBL4152368, “Novel 4-(2-pyrimidinylamino)benzamide derivatives as potent hedgehog signaling pathway inhibitors” (Bioorg Med Chem, 2018)
